Source: ChEMBL document CHEMBL1139544, “Potent, orally active corticotropin-releasing factor receptor-1 antagonists containing a tricyclic pyrrolopyridine or pyrazolopyridine core” (J Med Chem, 2005)

Experiments:
[1] = target: T1, Corticotropin-releasing factor receptor 1 (Homo sapiens, UniProt P34998); assay: Inhibition of [125I]sauvagine binding to corticotropin releasing factor receptor 1 expressed in LtK- cells; Not active (<30% inhibition at 10 uM); type: cell-based
T1 sequence (P34998 whole entry): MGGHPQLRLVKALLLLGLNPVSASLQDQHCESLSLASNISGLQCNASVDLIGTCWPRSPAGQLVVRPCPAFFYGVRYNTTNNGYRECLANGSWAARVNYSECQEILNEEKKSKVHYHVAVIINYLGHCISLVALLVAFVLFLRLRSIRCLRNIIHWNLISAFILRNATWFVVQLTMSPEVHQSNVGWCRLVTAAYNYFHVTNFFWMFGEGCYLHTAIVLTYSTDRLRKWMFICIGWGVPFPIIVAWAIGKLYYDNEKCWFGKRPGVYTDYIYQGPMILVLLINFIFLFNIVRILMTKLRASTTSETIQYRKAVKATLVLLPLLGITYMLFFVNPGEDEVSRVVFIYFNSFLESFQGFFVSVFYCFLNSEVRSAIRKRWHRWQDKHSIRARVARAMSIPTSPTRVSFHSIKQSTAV

[2] = target: T1, Corticotropin-releasing factor receptor 1; assay: Inhibition of [125I]sauvagine binding to corticotropin releasing factor receptor 1 expressed in LtK- cells; type: cell-based
[3] = Half life in rat following administration of 10 mg/kg, p.o. and 10 mg/kg, i.v.; type: ADME, organism-based; details: in vivo
In short: (§1)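 Male Sprague Dawley rats were given one compound intravenously via tail vein and by oral gavage (N = 3/time point), dosed in purified water at 2 mL/kg. Terminal blood and brain were taken at set times for composite sampling. Plasma was acetonitrile-precipitated and analysed by LC-MS/MS (LLOQ 5 ng/mL). Parameters came from a noncompartmental model.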

[4] = Volume of distribution in rat following administration of 10 mg/kg, p.o. and 10 mg/kg, i.v.; type: ADME, organism-based; details: in vivo, iv; in short: as §1
[5] = target: Corticotropin releasing factor receptor (Rattus norvegicus, UniProt P47866+P35353); assay: Inhibition of corticotropin releasing factor stimulated adrenocorticotropic hormone release from rat pituitary cells; type: functional, cell-based; details: pituitary gland cell
In short: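 Pituitaries from 7-week-old female Sprague Dawley rats were digested with collagenase and plated at 40 000 cells/well in 3% FCS/BBM-T for 2-3 days. Compound (1 pM–1 µM) was added with 0.5 nM r/hCRF for 4 h at 37 °C. ACTH in the medium was measured by RIA, and IC50 was obtained by nonlinear curve fitting.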

[6] = Total body clearance in rat following administration of 10 mg/kg, p.o. and 10 mg/kg, i.v.; type: ADME, organism-based; details: in vivo, iv; in short: as §1
[7] = Bioavailability in rat (dose 10 mg/kg p.o. and 10 mg/kg, i.v.); type: ADME, organism-based; details: in vivo, po; in short: as §1
[8] = Half life in rat following administration of 10 mg/kg, p.o. and 10 mg/kg i.v.; type: ADME, organism-based; details: in vivo; in short: as §1
[9] = Total body clearance in rat following administration of 10 mg/kg, p.o. and 10 mg/kg i.v.; type: ADME, organism-based; details: in vivo, iv; in short: as §1
[10] = Bioavailability in rat following administration of 10 mg/kg, p.o. and 10 mg/kg i.v.; type: ADME, organism-based; details: in vivo, po; in short: as §1
[11] = Total body clearance in rat following administration of 10 mg/kg, p.o. and 5 mg/kg, i.v.; type: ADME, organism-based; details: in vivo, iv; in short: as §1
[12] = Bioavailability in rat following administration of 10 mg/kg, p.o. and 5 mg/kg, i.v.; type: ADME, organism-based; details: in vivo, po; in short: as §1
[13] = Volume of distribution in rat following administration of 10 mg/kg, p.o. and 5 mg/kg, i.v.; type: ADME, organism-based; details: in vivo, iv; in short: as §1
[14] = Half life in rat following administration of 10 mg/kg, p.o. and 5 mg/kg, i.v.; type: ADME, organism-based; details: in vivo; in short: as §1
[15] = Total body clearance in rat following administration of 2 mg/kg, p.o. and 1 mg/kg, i.v.; type: ADME, organism-based; details: in vivo, iv
In short: (§2)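 Cassette study in male Sprague Dawley rats: five compounds were co-administered at 2 mg/kg po (gavage) and by tail-vein iv (N = 3/time point), in purified water at 2 mL/kg. Composite terminal plasma sampling was used. Plasma was acetonitrile-precipitated for LC-MS/MS (LLOQ 5 ng/mL). Parameters came from a noncompartmental model.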

[16] = Bioavailability in rat (dose 2 mg/kg p.o. and 1 mg/kg, i.v.); type: ADME, organism-based; details: in vivo, po; in short: as §2
[17] = Half life in rat following administration of 2 mg/kg, p.o. and 1 mg/kg, i.v.; type: ADME, organism-based; details: in vivo; in short: as §2
[18] = Volume of distribution in rat following administration of 2 mg/kg, p.o. and 1 mg/kg, i.v.; type: ADME, organism-based; details: in vivo, iv; in short: as §2

Which Ki [1] does the source give for CCCC(CCC)N1CCc2c3c1cc(C)nc3nn2-c1ccc(Cl)cc1Cl here?
The Ki was “Not Active”.

For CCCC(CCC)N1CCc2cn(-c3ccc(C)cc3)c3nc(C)cc1c23, which Ki [2] is on record?
Its Ki is 30 nM.

Which Ki [2] does the source give for CCCC(CCC)N1CCc2cn(Cc3ccc(Cl)cc3C)c3nc(C)cc1c23 here?
Its Ki is 1900 nM.

For CCC(COC)N1CCc2cn(-c3ccc(Cl)cc3C#N)c3nc(C)cc1c23 (stereo unspecified), which Ki [2] is on record?
Its Ki is 40 nM.

For COCC(COC)N1CCc2cn(-c3ccc(Cl)cc3C#N)c3nc(C)cc1c23, which Ki [2] is on record?
Its Ki is 120 nM.

Which Ki [2] does the source give for CCCC(CCC)N1CCc2cn(-c3ccccc3OC)c3nc(C)cc1c23 here?
Its Ki is 55 nM.

Which Ki [2] does the source give for CCC(CC)N1CCc2cn(-c3ccc(Cl)cc3C#N)c3nc(C)cc1c23 here?
The Ki was 62 nM.

Which half-life [3] does the source give for CCCC(CCC)N1CCc2cn(-c3ccc(S(C)(=O)=O)cc3Cl)c3nc(C)cc1c23 here?
The half-life was 5 h.

What about the Vd [4] of the same compound?
The Vd was 66 L/kg.

What about the IC50 [5] of the same compound?
The IC50 was 250 nM.

What about the Ki [2] of the same compound?
Its Ki is 13 nM.

What about the clearance [6] of the same compound?
The clearance was 152 mL/min/kg.

What about the bioavailability [7] of the same compound?
Its bioavailability is 74%.

With CCCC(CCC)N1CCc2cn(-c3ccc(OC)cc3C)c3nc(C)cc1c23 as the compound, how does the half-life [3] read?
The half-life was 5.7 h.

And the Vd [4]?
The Vd was 53 L/kg.

And the IC50 [5]?
Its IC50 is 39 nM.

What about the Ki [2] of the same compound?
The Ki was 6.5 nM.

What about the clearance [6] of the same compound?
Its clearance is 107 mL/min/kg.

And the bioavailability [7]?
The bioavailability was 18%.

Which half-life [8] does the source give for CCCC(CCC)N1CCc2cn(-c3ccc(C)cc3Cl)c3nc(C)cc1c23 here?
Its half-life is 6.3 h.

And the Vd [4]?
Its Vd is 38 L/kg.

And the IC50 [5]?
Its IC50 is 14 nM.

What about the Ki [2] of the same compound?
The Ki was 3.5 nM.

What about the clearance [9] of the same compound?
The clearance was 70 mL/min/kg.

And the bioavailability [10]?
Its bioavailability is 24%.

Which half-life [3] does the source give for CCCC(CCC)N1CCc2cn(-c3ccc(OC)nc3OC)c3nc(C)cc1c23 here?
Its half-life is 10 h.

What about the Vd [4] of the same compound?
Its Vd is 62 L/kg.

What about the IC50 [5] of the same compound?
Its IC50 is 29 nM.

And the Ki [2]?
Its Ki is 5.4 nM.

What about the clearance [6] of the same compound?
Its clearance is 70 mL/min/kg.

And the bioavailability [7]?
Its bioavailability is 50%.

With CCCC(CCC)N1CCc2nn(-c3ccc(Cl)cc3Cl)c3nc(C)cc1c23 as the compound, how does the clearance [11] read?
The clearance was 43 mL/min/kg.

And the bioavailability [12]?
Its bioavailability is 7%.

And the IC50 [5]?
Its IC50 is 6.8 nM.

What about the Vd [13] of the same compound?
The Vd was 44 L/kg.

And the Ki [2]?
Its Ki is 2.9 nM.

And the half-life [14]?
The half-life was 12 h.

Which Ki [2] does the source give for CCCC(CCC)N1CCc2cn(-c3ccc(Cl)cc3Cl)c3nc(C)cc1c23 here?
Its Ki is 4.2 nM.

Which Ki [2] does the source give for CCCC(CCC)N1CCc2cn(-c3ccc(Cl)cc3C#N)c3nc(C)cc1c23 here?
Its Ki is 13 nM.

Which Ki [1] does the source give for Cc1cc2c3c(cn(-c4ccc(Cl)cc4C#N)c3n1)CCN2C here?
Its Ki is “Not Active”.

For CCCCN1CCc2cn(-c3ccc(Cl)cc3C#N)c3nc(C)cc1c23, which Ki [2] is on record?
The Ki was 49 nM.

Which Ki [2] does the source give for CCCC(CCC)N1CCc2cn(-c3ccc(C#N)cc3Cl)c3nc(C)cc1c23 here?
Its Ki is 7.2 nM.

With CCC(COC)N1CCc2cn(-c3c(C)cc(Cl)cc3C)c3nc(C)cc1c23 (stereo unspecified) as the compound, how does the clearance [15] read?
The clearance was 87 mL/min/kg.

And the IC50 [5]?
Its IC50 is 27 nM.

And the Ki [2]?
The Ki was 16 nM.

What about the bioavailability [16] of the same compound?
Its bioavailability is 66%.

And the half-life [17]?
Its half-life is 2.5 h.

What about the Vd [18] of the same compound?
The Vd was 19 L/kg.

Which clearance [15] does the source give for CCC(CC)N1CCc2cn(-c3ccc(OC(F)(F)F)cc3C)c3nc(C)cc1c23 here?
Its clearance is 28 mL/min/kg.

What about the IC50 [5] of the same compound?
Its IC50 is 48 nM.

And the Ki [2]?
The Ki was 6 nM.

What about the bioavailability [16] of the same compound?
The bioavailability was 76%.

What about the half-life [17] of the same compound?
Its half-life is 33 h.

And the Vd [18]?
The Vd was 80 L/kg.

Which Ki [2] does the source give for CCCC(CCC)N1CCc2cn(-c3cccc(OC)c3)c3nc(C)cc1c23 here?
The Ki was 190 nM.

For CCCCN(CC)c1nc(C)nc2c1c(C)c(C)n2-c1c(C)cc(C)cc1C [ANTALARMIN], which Ki [2] is on record?
The Ki was 3.1 nM.
